Reference: PMC3970594 (Memórias do Instituto Oswaldo Cruz, 2013)
Where two headings read alike, the source gives them in different places.

Columns and labels:
[1] = system: L. (L.) infantum chagasi promastigotes; assay: L.; assay type: cell-based, Leishmania (Leishmania) infantum chagasi; conditions: evaluation of the IC50
Method in brief: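 Promastigotes (MHOM/BR/1972/LD; M-199 with 10% FBS, 0.25% haemin) were seeded at 1 × 10⁶ cells/well. Two-fold serial dilutions were applied for 24 h at 24 °C. MTT was added for 4 h at 24 °C, formazan was dissolved in 10% SDS for 18 h, and OD was read at 570 nm. Viability was normalised to untreated promastigotes (100%). IC50 came from a sigmoid dose-response fit, three experiments in duplicate.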

[2] = ref Chakravarti & Sem Gupta 1950, cited from earlier work
[3] = system: L. (L.) infantum chagasi amastigotes; assay: Treatment of L.; assay type: in vivo, BALB/c mice; conditions: 50 mg Sb5+/kg/day i.p., four consecutive days
Method in brief: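 Female BALB/c mice (20-24 g) were infected i.v. by the retro-bulbar route with 1-2 x 10⁷ hamster-spleen amastigotes/150 µL. From day 7, groups of 4 received 50 mg Sb⁵⁺/kg/day i.p. for four consecutive days; controls received PBS. Mice were euthanised two weeks post-infection and liver and spleen were weighed. Amastigotes per 400 nuclei on Giemsa imprints × organ weight (g) gave Leishman-Donovan units.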

[4] = system: intracellular L. (L.) infantum chagasi amastigotes; assay: Activity against intracellular amastigotes in infected peritoneal macrophages; assay type: cell-based, Leishmania (Leishmania) infantum chagasi; conditions: ratio of IC50 promastigotes to amastigotes
Method in brief: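 For amastigotes, BALB/c peritoneal macrophages were plated on coverslips at 4 × 10⁵/well for 24 h. They were infected with hamster-spleen amastigotes at 10:1 for 24 h and washed. Compound was added for 5 days at 37 °C, 5% CO₂. Giemsa counts in 400 macrophages (untreated = 100%) gave a sigmoid-fit IC50, two experiments in duplicate.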

[5] = ref Rees et al. (1980), cited from earlier work

Compound | susceptibility of promastigotes [1] | time to complete elimination after administration ([2]; healthy individuals, renal excretion) [h] | antimony in the urine 36 h after drug administration ([2]; ill patients (VL), 36 h) | parasite burden in the spleen, mean (SD) ([3]; untreated control 41.69 (8.60)) | parasite burden in the liver, mean (SD) ([3]; untreated control 3,331 (1,745)) | fold more active against amastigotes than against promastigotes [4] [fold] | excreted in the urine ([5]; administered intravenously, after 6 h) [%] | excreted in the urine ([5]; intramuscular injection, after 6-8 h)
meglumine antimoniate [MA] | not susceptible | 24 | traces of antimony were still observed in the urine | 32.17 (19.20) amastigotes per gram | 2,696 (1,472) amastigotes per gram | 680 |  | 
O.O.O.O.O.O.O.O.O.O=C([O-])[C@@H]1[O][Sb](=[O])([O][Sb]2(=[O])[O][C@H]([C@H](O)CO)[C@H](O)[C@H](C(=O)[O-])[O]2)[O][C@H]([C@H](O)CO)[C@@H]1O.[Na+].[Na+].[Na+] (some centres unmarked) [sodium stibogluconate] |  |  |  |  |  |  | 96 | 80-91%
